According to article PMC7935409 (Investigative radiology, 2020):

System: Male Wistar rats
Test: DEN model of hepatic fibrosis and inflammation, body weight and liver histology
Type: in vivo, rat
Settings: for collagen proportional area (CPA), Sirius Red: weekly 100 mg/kg i.p.
Summary of the method: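 Male Wistar rats (190–220 g at start) got weekly i.p. DEN 100 mg/kg in PBS for 4 weeks, or PBS only as controls, and were sampled 1 or 7 days after the last dose. Formalin-fixed, paraffin-embedded 5 μm liver sections were stained with H&E, Sirius Red, and fibrin antibody (1:25). A pathologist scored modified Ishak HAI; CPA was the % Sirius Red area. Values are mean ± standard error, compared by t-test.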

CCN(CC)N=O [DEN, diethylnitrosamine]
HAI score for inflammation (0 – 4) (1 day post DEN): 3.54 ± 0.14 | fibrin immunostaining, area stained (1 day post DEN): 3.56 ± 1.35 | fibrosis Ishak score (0 – 6) (1 day post DEN): 3.62 ± 0.31 | collagen proportional area (CPA), Sirius Red (1 day post DEN): 3.14 ± 1.27% | HAI score for inflammation (0 – 4) (7 days post DEN): 1.61 ± 0.16 | fibrin immunostaining, area stained (7 days post DEN): 1.02 ± 0.58 | fibrosis Ishak score (0 – 6) (7 days post DEN): 3.82 ± 0.25 | collagen proportional area (CPA), Sirius Red (7 days post DEN): 3.30 ± 0.65%
